Data reported in ChEMBL document CHEMBL5724801, “EUbOPEN Chemogenomics Library - Multiplex” (2024).
Where “and” joins values, the source holds several entries; their conditions need not be identical. Equal values may be shown once.

System: HEK-293T
Assay: Multiplex assay against HEK293T
Assay type: toxicity, cell-based
Details: human
How it was run: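 Four dyes were applied at seeding to live cells: Hoechst33342, BioTracker Green Microtubule Cytoskeleton Dye, MitoTracker Red and Annexin V Alexa Fluor 680. Imaging after compound addition used a CQ1 microscope at 37°C and 5% CO2. CellPathfinder machine-learning gating then sorted cells into Hoechst high-intensity objects or normal cells, normal cells into healthy, pyknosed or fragmented nuclei, and pyknosed cells into mitotic or apoptotic, with tubulin, mitochondrial-mass and membrane-permeability phenotypes given as per cents of healthy-nucleus cells.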

[1] = 12 h, 1 µM, compound concentration 1 uM
[2] = 12 h, 10 µM, compound concentration 10 uM
[3] = 24 h, 1 µM, compound concentration 1 uM
[4] = 24 h, 10 µM, compound concentration 10 uM
[5] = 48 h, 1 µM, compound concentration 1 uM
[6] = 48 h, 10 µM, compound concentration 10 uM

## CC(C)CC(=O)Nc1cncc(-c2ccc3[nH]nc(-c4nc5c(-c6cccc(F)c6)cncc5[nH]4)c3c2)c1 [LORECIVIVINT]
[1]
  Population Apoptotic (%): 14.17% and 27.84%
  Population Fragmented Nuclei (%): 5.95% and 3.7%
  Population Hoechst High Intensity Objects (%): 0%
  Population Membrane Permeable-Phenotype (%): 0% and 14.29%
  Population Mitochondria Different-Phenotype (%): 48.15% and 42.86%
  Population Mitotic Cells (%): 85.83% and 72.16%
  Population Normal (%): 100%
  Population Pyknosed Nuclei (%): 64.86% and 89.81%
  Population Tubulin-Different-Phenotype (%): 64.81% and 57.14%
  Total Cell Count: 185 and 108
[2]
  Population Apoptotic (%): 42.93% and 42.98%
  Population Fragmented Nuclei (%): 3.44% and 7.88%
  Population Healthy Nuclei (%): 23.66% and 18.79%
  Population Hoechst High Intensity Objects (%): 0%
  Population Membrane Permeable-Phenotype (%): 3.23%
  Population Mitochondria Different-Phenotype (%): 19.35% and 6.45%
  Population Mitotic Cells (%): 57.07% and 57.02%
  Population Normal (%): 100%
  Population Pyknosed Nuclei (%): 72.9% and 73.33%
  Total Cell Count: 262 and 165
[3]
  Population Apoptotic (%): 54.44% and 66.67%
  Population Fragmented Nuclei (%): 8.33% and 5.61%
  Population Hoechst High Intensity Objects (%): 0.64% and 0%
  Population Membrane Permeable-Phenotype (%): 0%
  Population Mitochondria Different-Phenotype (%): 83.02% and 75%
  Population Mitotic Cells (%): 45.56% and 33.33%
  Population Normal (%): 99.36% and 100%
  Population Pyknosed Nuclei (%): 57.69% and 86.92%
  Population Tubulin-Different-Phenotype (%): 94.34% and 50%
  Total Cell Count: 157 and 107
[4]
  Population Apoptotic (%): 59.46% and 44.57%
  Population Fragmented Nuclei (%): 4.4% and 5.7%
  Population Healthy Nuclei (%): 25.79% and 17.54%
  Population Hoechst High Intensity Objects (%): 0.93% and 0%
  Population Membrane Permeable-Phenotype (%): 3.66% and 10%
  Population Mitotic Cells (%): 40.54% and 55.43%
  Population Normal (%): 99.07% and 100%
  Population Pyknosed Nuclei (%): 69.81% and 76.75%
  Population Tubulin-Different-Phenotype (%): 34.15% and 12.5%
  Total Cell Count: 321 and 228
[5]
  Population Apoptotic (%): 79.78% and 84.11%
  Population Fragmented Nuclei (%): 10.98% and 4.07%
  Population Hoechst High Intensity Objects (%): 1.2% and 0%
  Population Mitochondria Different-Phenotype (%): 82.46% and 45.45%
  Population Mitotic Cells (%): 20.22% and 15.89%
  Population Normal (%): 98.8% and 100%
  Population Pyknosed Nuclei (%): 54.27% and 86.99%
  Population Tubulin-Different-Phenotype (%): 73.68% and 63.64%
  Total Cell Count: 166 and 123
[6]
  Population Apoptotic (%): 54.1% and 55.85%
  Population Fragmented Nuclei (%): 3.22% and 5.44%
  Population Healthy Nuclei (%): 24.93% and 15.9%
  Population Hoechst High Intensity Objects (%): 0.27% and 0.42%
  Population Membrane Permeable-Phenotype (%): 2.15% and 5.26%
  Population Mitochondria Different-Phenotype (%): 30.11% and 18.42%
  Population Mitotic Cells (%): 45.9% and 44.15%
  Population Normal (%): 99.73% and 99.58%
  Population Pyknosed Nuclei (%): 71.85% and 78.66%
  Population Tubulin-Different-Phenotype (%): 15.05% and 18.42%
  Total Cell Count: 374 and 240

## CC(=O)NCCc1c(Cc2ccccc2)[nH]c2ccccc12 [LUZINDOLE]
[1]
  Population Apoptotic (%): 38% and 43%
  Population Fragmented Nuclei (%): 7% and 5%
  Population Healthy Nuclei (%): 79% and 80%
  Population Hoechst High Intensity Objects (%): 11% and 8%
  Population Membrane Permeable-Phenotype (%): 0%
  Population Mitochondria Different-Phenotype (%): 54% and 68%
  Population Mitotic Cells (%): 61% and 56%
  Population Normal (%): 88% and 91%
  Population Pyknosed Nuclei (%): 12% and 13%
  Population Tubulin-Different-Phenotype (%): 39% and 27%
  Total Cell Count: 412 and 304
[2]
  Population Apoptotic (%): 37% and 53%
  Population Fragmented Nuclei (%): 8% and 5%
  Population Healthy Nuclei (%): 77% and 80%
  Population Hoechst High Intensity Objects (%): 10% and 9%
  Population Membrane Permeable-Phenotype (%): 0%
  Population Mitochondria Different-Phenotype (%): 61% and 72%
  Population Mitotic Cells (%): 62% and 46%
  Population Normal (%): 89% and 90%
  Population Pyknosed Nuclei (%): 14%
  Population Tubulin-Different-Phenotype (%): 45% and 35%
  Total Cell Count: 379 and 315
[3]
  Population Apoptotic (%): 20% and 40%
  Population Fragmented Nuclei (%): 12% and 7%
  Population Healthy Nuclei (%): 75% and 82%
  Population Hoechst High Intensity Objects (%): 7% and 8%
  Population Membrane Permeable-Phenotype (%): 0%
  Population Mitochondria Different-Phenotype (%): 33% and 45%
  Population Mitotic Cells (%): 80% and 60%
  Population Normal (%): 92% and 91%
  Population Pyknosed Nuclei (%): 11% and 10%
  Population Tubulin-Different-Phenotype (%): 26% and 18%
  Total Cell Count: 546 and 379
[4]
  Population Apoptotic (%): 40% and 28%
  Population Fragmented Nuclei (%): 9% and 11%
  Population Healthy Nuclei (%): 81% and 77%
  Population Hoechst High Intensity Objects (%): 10% and 11%
  Population Membrane Permeable-Phenotype (%): 1% and 0%
  Population Mitochondria Different-Phenotype (%): 40% and 58%
  Population Mitotic Cells (%): 60% and 71%
  Population Normal (%): 89% and 88%
  Population Pyknosed Nuclei (%): 8% and 11%
  Population Tubulin-Different-Phenotype (%): 32% and 24%
  Total Cell Count: 502 and 388
[5]
  Population Apoptotic (%): 24% and 46%
  Population Fragmented Nuclei (%): 16% and 12%
  Population Healthy Nuclei (%): 78% and 82%
  Population Hoechst High Intensity Objects (%): 3% and 6%
  Population Membrane Permeable-Phenotype (%): 1% and 0%
  Population Mitochondria Different-Phenotype (%): 16% and 23%
  Population Mitotic Cells (%): 75% and 53%
  Population Normal (%): 96% and 93%
  Population Pyknosed Nuclei (%): 5%
  Population Tubulin-Different-Phenotype (%): 12% and 13%
  Total Cell Count: 965 and 522
[6]
  Population Apoptotic (%): 27% and 36%
  Population Fragmented Nuclei (%): 13% and 11%
  Population Healthy Nuclei (%): 79% and 82%
  Population Hoechst High Intensity Objects (%): 9% and 6%
  Population Membrane Permeable-Phenotype (%): 0%
  Population Mitochondria Different-Phenotype (%): 27% and 32%
  Population Mitotic Cells (%): 72% and 63%
  Population Normal (%): 90% and 93%
  Population Pyknosed Nuclei (%): 7% and 5%
  Population Tubulin-Different-Phenotype (%): 17% and 19%
  Total Cell Count: 742 and 573

## N[C@@]1(C(=O)O)CO[C@H]2[C@H](C(=O)O)[C@H]21 [LY-379268]
[1]
  Population Apoptotic (%): 40% and 42%
  Population Fragmented Nuclei (%): 6%
  Population Healthy Nuclei (%): 81% and 80%
  Population Hoechst High Intensity Objects (%): 5% and 10%
  Population Membrane Permeable-Phenotype (%): 0% and 1%
  Population Mitochondria Different-Phenotype (%): 38% and 57%
  Population Mitotic Cells (%): 60% and 57%
  Population Normal (%): 94% and 89%
  Population Pyknosed Nuclei (%): 12%
  Population Tubulin-Different-Phenotype (%): 26% and 18%
  Total Cell Count: 396 and 411
[2]
  Population Apoptotic (%): 27% and 52%
  Population Fragmented Nuclei (%): 10% and 8%
  Population Healthy Nuclei (%): 78% and 79%
  Population Hoechst High Intensity Objects (%): 8% and 7%
  Population Membrane Permeable-Phenotype (%): 0%
  Population Mitochondria Different-Phenotype (%): 33% and 51%
  Population Mitotic Cells (%): 72% and 47%
  Population Normal (%): 91% and 92%
  Population Pyknosed Nuclei (%): 10% and 12%
  Population Tubulin-Different-Phenotype (%): 31% and 18%
  Total Cell Count: 437 and 380
[3]
  Population Apoptotic (%): 30% and 29%
  Population Fragmented Nuclei (%): 8% and 7%
  Population Healthy Nuclei (%): 79% and 83%
  Population Hoechst High Intensity Objects (%): 2% and 7%
  Population Membrane Permeable-Phenotype (%): 0%
  Population Mitochondria Different-Phenotype (%): 21% and 31%
  Population Mitotic Cells (%): 70%
  Population Normal (%): 97% and 92%
  Population Pyknosed Nuclei (%): 11% and 9%
  Population Tubulin-Different-Phenotype (%): 20% and 13%
  Total Cell Count: 517 and 481
[4]
  Population Apoptotic (%): 36% and 43%
  Population Fragmented Nuclei (%): 10% and 8%
  Population Healthy Nuclei (%): 79% and 82%
  Population Hoechst High Intensity Objects (%): 6% and 8%
  Population Membrane Permeable-Phenotype (%): 0%
  Population Mitochondria Different-Phenotype (%): 24% and 39%
  Population Mitotic Cells (%): 63% and 56%
  Population Normal (%): 93% and 91%
  Population Pyknosed Nuclei (%): 9%
  Population Tubulin-Different-Phenotype (%): 15%
  Total Cell Count: 551 and 470
[5]
  Population Apoptotic (%): 26% and 33%
  Population Fragmented Nuclei (%): 13% and 10%
  Population Healthy Nuclei (%): 79% and 81%
  Population Hoechst High Intensity Objects (%): 3% and 7%
  Population Membrane Permeable-Phenotype (%): 1% and 0%
  Population Mitochondria Different-Phenotype (%): 15% and 22%
  Population Mitotic Cells (%): 73% and 66%
  Population Normal (%): 97% and 92%
  Population Pyknosed Nuclei (%): 6% and 7%
  Population Tubulin-Different-Phenotype (%): 9% and 14%
  Total Cell Count: 866 and 611
[6]
  Population Apoptotic (%): 24% and 25%
  Population Fragmented Nuclei (%): 16% and 11%
  Population Healthy Nuclei (%): 75% and 80%
  Population Hoechst High Intensity Objects (%): 4%
  Population Membrane Permeable-Phenotype (%): 1% and 0%
  Population Mitochondria Different-Phenotype (%): 18% and 19%
  Population Mitotic Cells (%): 75%
  Population Normal (%): 95%
  Population Pyknosed Nuclei (%): 7%
  Population Tubulin-Different-Phenotype (%): 10% and 9%
  Total Cell Count: 781 and 689
